Source: ChEMBL document CHEMBL3272319, “Alkyl streptozotocin analogues with improved biological activities” (J Med Chem, 1976)
Values after ≈ are worked out from the molar mass of the structure shown.

How the values were obtained:
[1] = Therapeutic index, ratio of LD10 for JCL-ICR mouse to ED90 for mouse S180A cells allografted in ICR mouse; conditions: read-out: TI
[2] = test system: Micrococcus luteus; assay: Antibacterial activity against Sarcina lutea ATCC 9341 assessed as growth inhibition after 18 hrs by broth dilution method; type: functional; conditions: ATCC 9341, 18 h
Procedure, shortened: (§1)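 Twofold serial dilutions in heart infusion broth. Inoculum was a 24-h heart infusion broth culture diluted 100-fold in physiological saline. Tubes incubated 30 °C for 18 h; the table footnote gives 32 °C for 24 h. MIC in µg/ml is the lowest level giving complete growth inhibition.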

[3] = Ratio of compound LD50 to streptozotocin LD50 for JCL-ICR mouse; type: ADME, organism-based; conditions: in vivo
[4] = test system: Enterococcus faecalis; assay: Antibacterial activity against Streptococcus faecalis ATCC 10541 assessed as growth inhibition after 18 hrs by broth dilution method; type: functional; conditions: ATCC 10541, 18 h; procedure, shortened: as §1
[5] = test system: Mus musculus; assay: Toxicity in ICR mouse allografted with mouse S180A assessed as mortality at 25 mg/kg, ip qd for 5 days; type: organism-based; set-up: dose 25 mg/kg, route intraperitoneal; conditions: in vivo, 120 h
Procedure, shortened: (§2)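 Ascites Sarcoma 180 (1 × 10^7 cells) implanted into ICR mice, six per group; compound in saline ip once daily days 1-5; sacrifice on day 7; total packed cell volume (ascites volume × PCV) compared with controls as T/C %; mortality recorded.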

[6] = test system: L1210; assay: Antitumor activity against mouse L1210 cells allografted in BDF1 mouse assessed as increase in host lifespan at 50 mg/kg, ip qd for 5 days relative to control; type: functional; conditions: 120 h, route intraperitoneal
Procedure, shortened: (§3)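 L1210 (1 × 10^5 cells) implanted into BDF1 mice, six per group; compound in saline ip once daily days 1-5; effect read as % increase in life span, ILS = [(treated life span/control life span) − 1] × 100.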

[7] = test system: Salmonella typhi; assay: Antibacterial activity against Salmonella typhi IFM 3020 assessed as growth inhibition after 18 hrs by broth dilution method; type: functional, Salmonella enterica subsp. enterica serovar Typhi; conditions: Salmonella enterica, IFM 3020, 18 h
Procedure, shortened: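 Twofold serial dilutions in heart infusion broth; inoculum from 24 h heart infusion broth culture diluted 100-fold in physiological saline; tubes incubated 30 °C for 18 h; MIC (µg/ml) = lowest level giving complete growth inhibition.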

[8] = test system: Pseudomonas fluorescens; assay: Antibacterial activity against Pseudomonas fluorescens NIHJ B-254 assessed as growth inhibition after 18 hrs by broth dilution method; type: functional; conditions: NIHJ B-254, 18 h; procedure, shortened: as §1
[9] = Antitumor activity against mouse S180A allografted in ICR mouse assessed as tumor growth at 25 mg/kg, ip qd for 5 days measured on day 7 relative to control; type: functional; conditions: route intraperitoneal
Procedure, shortened: (§4)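 Ascites Sarcoma 180 (1 × 10^7 cells) implanted into ICR mice, six animals per group. Five daily ip injections in saline (days 1–5). Sacrificed day 7. T/C % computed from total packed cell volume (ascites volume × PCV) vs controls. Grades: 100-66 = -, 65-41 = +, 40-11 = ++, 10-0 = +++.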

[10] = test system: Escherichia coli; assay: Antibacterial activity against Escherichia coli NIHJ JC-2 assessed as growth inhibition after 18 hrs by broth dilution method; type: functional; conditions: NIHJ JC-2, 18 h; procedure, shortened: as §1
[11] = test system: Rattus norvegicus; assay: Diabetogenic activity in Wistar rat assessed as increase in blood sugar level at 30 to 120 mg/kg, ip qd for 1 month measured 24 hrs last drug dosage by glucose oxidase method; type: ADME, organism-based; set-up: dose 30-120 mg/kg, route intraperitoneal; conditions: in vivo
Procedure, shortened: (§5)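 Male Wistar rats, about 150 g, five per group. Drug in physiological saline given ip qd on days 1–30. Blood drawn 24 h after the last dose. Sugar measured by glucose oxidase.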

[12] = Acute toxicity in iv dosed dog; type: organism-based, Canis lupus familiaris; conditions: in vivo
[13] = test system: Rattus norvegicus; assay: Diabetogenic activity in Wistar rat assessed as increase in blood sugar level at 68 mg/kg, iv administered as single dose by glucose oxidase method; type: ADME, organism-based; set-up: dose 68 mg/kg, route intravenous; conditions: in vivo
Procedure, shortened: (§6)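 Male Wistar rats, about 200 g, five per group, fasted 16 h. Single iv dose into the femoral vein in physiological saline, equimolar across compounds. Caudal-vein blood sampled at set times over 24 h. Sugar measured by glucose oxidase.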

[14] = Antitumor activity against mouse S180A cells allografted in ip dosed ICR mouse administered qd for 5 days; type: functional; conditions: 120 h; procedure, shortened: as §4
[15] = test system: Mus musculus; assay: (§7) Acute toxicity in ip dosed JCL-ICR mouse assessed as animal death; type: organism-based; conditions: in vivo
Procedure, shortened: (§8)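 Groups of ten female JCL-ICR mice given single ip dose in physiological saline; deaths followed over 7 days; LD50 (and LD10) derived by Litchfield–Wilcoxon method.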

[16] = as §7; type: organism-based; conditions: JCL-ICR, in vivo; procedure, shortened: as §8
[17] = test system: Shigella sonnei; assay: Antibacterial activity against Shigella sonnei assessed as growth inhibition after 18 hrs by broth dilution method; type: functional; procedure, shortened: as §1
[18] = test system: Mus musculus; assay: Toxicity in ip dosed BDF1 mouse allografted with mouse L1210 cells assessed as optimal dose required for mortality administered qd for 5 days; type: organism-based; conditions: in vivo, 120 h
[19] = test system: L1210; assay: Antitumor activity against mouse L1210 cells allografted in ip dosed BDF1 mouse assessed as 30% increase in host lifespan administered for qd for 5 days; type: functional
[20] = test system: Ehrlich; assay: Antitumor activity against mouse EAC allografted in ICR mouse assessed as tumor growth at 150 mg/kg, ip qd for 5 days measured on day 7 relative to control; type: functional; conditions: route intraperitoneal
Procedure, shortened: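 Ehrlich ascites carcinoma (1 × 10^7 cells) implanted into ICR mice, six per group. Drug in saline ip, qd days 1–5. Mice killed day 7. Total packed cell volume = ascites volume × % packed cell volume; T/C % = TPCV treated/control × 100. Activity graded from T/C.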

[21] = test system: Bacillus subtilis; assay: Antibacterial activity against Bacillus subtilis ATCC 6633 assessed as growth inhibition after 18 hrs by broth dilution method; type: functional; conditions: ATCC 6633, 18 h; procedure, shortened: as §1
[22] = test system: Proteus vulgaris; assay: Antibacterial activity against Proteus vulgaris AHU 1469 assessed as growth inhibition after 18 hrs by broth dilution method; type: functional; conditions: AHU 1469, 18 h; procedure, shortened: as §1
[23] = test system: Mus musculus; assay: Toxicity in ICR mouse allografted with mouse EAC assessed as mortality at 150 mg/kg, ip qd for 5 days; type: organism-based; set-up: dose 150 mg/kg, route intraperitoneal; conditions: in vivo, 120 h
Procedure, shortened: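 Ehrlich ascites carcinoma (1 × 10^7 cells) implanted into ICR mice, six per group; compound ip daily for 5 days; mice sacrificed day 7; tumour burden as total packed cell volume (ascites volume × PCV), T/C % vs controls; mortality recorded.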

[24] = test system: Staphylococcus aureus; assay: Antibacterial activity against Staphylococcus aureus FDA 209P JC-1 assessed as growth inhibition after 18 hrs by broth dilution method; type: functional; conditions: FDA 209P JC-1, 18 h; procedure, shortened: as §1
[25] = test system: Klebsiella pneumoniae; assay: Antibacterial activity against Klebsiella pneumoniae ATCC 10031 assessed as growth inhibition after 18 hrs by broth dilution method; type: functional; conditions: ATCC 10031, 18 h; procedure, shortened: as §1
[26] = Acute toxicity in iv dosed mouse; type: organism-based; conditions: in vivo
[27] = test system: Mus musculus; assay: Ratio of compound LD10 to streptozotocin LD10 for JCL-ICR mouse; type: ADME, organism-based; conditions: in vivo
[28] = test system: Mus musculus; assay: Toxicity in BDF1 mouse allografted with mouse L1210 cells assessed as mortality at 50 mg/kg, ip qd for 5 days; type: organism-based; set-up: dose 50 mg/kg, route intraperitoneal; conditions: in vivo, 120 h; procedure, shortened: as §3
[29] = test system: Rattus norvegicus; assay: Diabetogenic activity in iv dosed Wistar rat assessed as increase in blood sugar level administered as single dose by glucose oxidase method; type: ADME, organism-based; conditions: in vivo; procedure, shortened: as §6
[30] = Antitumor activity against mouse S180A allografted in ICR mouse assessed as tumor growth at 125 mg/kg, ip qd for 5 days measured on day 7 relative to control; type: functional; conditions: route intraperitoneal; procedure, shortened: as §4
[31] = test system: Mus musculus; assay: Toxicity in ICR mouse allografted with mouse S180A assessed as mortality at 125 mg/kg, ip qd for 5 days; type: organism-based; set-up: dose 125 mg/kg, route intraperitoneal; conditions: in vivo, 120 h; procedure, shortened: as §2
[32] = test system: Mus musculus; assay: Toxicity in ICR mouse allografted with mouse S180A assessed as mortality at 50 mg/kg, ip qd for 5 days; type: organism-based; set-up: dose 50 mg/kg, route intraperitoneal; conditions: in vivo, 120 h; procedure, shortened: as §2
[33] = test system: L1210; assay: Antitumor activity against mouse L1210 cells allografted in BDF1 mouse assessed as increase in host lifespan at 100 mg/kg, ip qd for 5 days relative to control; type: functional; conditions: 120 h, route intraperitoneal; procedure, shortened: as §3
[34] = test system: Mus musculus; assay: Toxicity in BDF1 mouse allografted with mouse L1210 cells assessed as mortality at 200 mg/kg, ip qd for 5 days; type: organism-based; set-up: dose 200 mg/kg, route intraperitoneal; conditions: in vivo, 120 h; procedure, shortened: as §3
[35] = test system: Mus musculus; assay: Toxicity in BDF1 mouse allografted with mouse L1210 cells assessed as mortality at 100 mg/kg, ip qd for 5 days; type: organism-based; set-up: dose 100 mg/kg, route intraperitoneal; conditions: in vivo, 120 h; procedure, shortened: as §3
[36] = test system: Rattus norvegicus; assay: Diabetogenic activity in Wistar rat assessed as increase in blood sugar level at 65 mg/kg, iv administered as single dose by glucose oxidase method; type: ADME, organism-based; set-up: dose 65 mg/kg, route intravenous; conditions: in vivo; procedure, shortened: as §6
[37] = Antitumor activity against mouse S180A allografted in ICR mouse assessed as tumor growth at 50 mg/kg, ip qd for 5 days measured on day 7 relative to control; type: functional; conditions: route intraperitoneal; procedure, shortened: as §4
[38] = test system: Rattus norvegicus; assay: Diabetogenic activity in Wistar rat assessed as increase in blood sugar level at 20 mg/kg, ip qd for 1 month measured 24 hrs last drug dosage by glucose oxidase method; type: ADME, organism-based; set-up: dose 20 mg/kg, route intraperitoneal; conditions: in vivo; procedure, shortened: as §5
[39] = test system: L1210; assay: Antitumor activity against mouse L1210 cells allografted in BDF1 mouse assessed as increase in host lifespan at 200 mg/kg, ip qd for 5 days relative to control; type: functional; conditions: 120 h, route intraperitoneal; procedure, shortened: as §3

CO[C@@H]1O[C@H](CO)[C@@H](O)[C@H](O)[C@H]1NC(=O)N(C)N=O showed a selectivity ratio [1] of 16, an MIC [2] greater than 1000 µg/mL and a selectivity ratio [3] of 2. For the same molecule, the MIC [4] was greater than 1000 µg/mL, the Activity [5] was “Non-toxic” and the ILS at 50 mg/kg [6] was 40%. For the same molecule, the MIC [7] was greater than 1000 µg/mL, the MIC [8] was greater than 1000 µg/mL and the T/C [9] was 22%. The MIC [10] was greater than 1000 µg/mL, the Activity [11] was “Non-toxic” and the LD50 [12] was 400 mg/kg. The Activity [13] was “Non-toxic”, the ED90 [14] was 50 mg/kg/day and the LD10 [15] was 800 mg/kg. The LD50 [16] was 1700 mg/kg, the MIC [17] was greater than 1000 µg/mL and the Activity [18] was 400 mg/kg/day. The Activity [19] was 33 mg/kg/day, the T/C [20] was 1% and the MIC [21] was greater than 1000 µg/mL. For the same molecule, the MIC [22] was greater than 1000 µg/mL, the Activity [23] was “Non-toxic” and the MIC [24] was greater than 1000 µg/mL. For the same molecule, the MIC [25] was greater than 1000 µg/mL, the LD50 [26] was 1620 mg/kg and the Ratio [27] was 2. The Activity [28] was “Non-toxic”.
For CCCCN(N=O)C(=O)N[C@H]1[C@@H](OC)O[C@H](CO)[C@@H](O)[C@@H]1O, the Activity [29] was “Non-toxic”, the T/C [30] was 75% and the Activity [31] was “Non-toxic”.
In the case of CN(N=O)C(=O)N[C@@H](C=O)[C@@H](O)[C@H](O)[C@H](O)CO [STREPTOZOCIN], the selectivity ratio [1] is reported as 2.6, the MIC [2] is reported as greater than 200 µg/mL and the Activity [32] is reported as “Non-toxic”. For the same molecule, the ILS at 100 mg/kg [33] was 76%, the Activity [5] was “Non-toxic” and the ILS at 50 mg/kg [6] was 44%. The MIC [7] was greater than 200 µg/mL, the MIC [8] was 6.3 µg/mL (≈ 23.8 µM) and the Activity [34] was “Non-toxic”. The T/C [9] was 40%, the MIC [10] was 12.5 µg/mL (≈ 47.1 µM) and the Activity [35] was “Non-toxic”. The LD50 [12] was 50 mg/kg, the ED90 [14] was 90 mg/kg/day and the Activity [36] was “Toxic”. The T/C [37] was 26%, the Activity [38] was “Toxic” and the LD10 [15] was 235 mg/kg. The LD50 [16] was 360 mg/kg, the MIC [17] was greater than 200 µg/mL and the Activity [18] was 100 mg/kg/day. It also gave an Activity [19] of 23 mg/kg/day, an MIC [21] of 12.5 µg/mL (≈ 47.1 µM) and an MIC [22] of 0.4 µg/mL (≈ 1.51 µM). The MIC [24] was 1.6 µg/mL (≈ 6.03 µM), the MIC [25] was greater than 200 µg/mL and the LD50 [26] was 275 mg/kg. For the same molecule, the ILS at 200 mg/kg [39] was 0% and the Activity [28] was “Non-toxic”.
